Several values for one entry are separate records, joined by “and”; a condition that tells them apart may be missing. Identical values can stand only once.

Assay [1] deals with Urease subunit alpha/Urease subunit beta (Helicobacter pylori (strain ATCC 700392 / 26695) (Campylobacterpylori)) (UniProt P69996+P14916). The assay is described as follows: Inhibition of Helicobacter pylori ATCC 43504 urease at 400 ug/mL after 3 hrs pre-incubation. The essentials: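 Urease from H. pylori ATCC 43504 cultured 24 h at 37 °C in brucella broth with 10% heat-inactivated horse serum, microaerobic (5% O2, 10% CO2, 85% N2). 4 U enzyme preincubated with test compound 3 h at room temperature. Activity read as ammonia production by the indophenol method; percent inhibition recorded.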

In assay [2] the target is T1, Urease subunit alpha/Urease subunit beta (Helicobacter pylori (strain ATCC 700392 / 26695) (Campylobacterpylori), UniProt P69996). The assay is described as follows: Inhibition of Helicobacter pylori ATCC 43504 urease after 3 hrs pre-incubation. The essentials: (§1)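 Urease source: H. pylori ATCC 43504 grown 24 h at 37 °C, microaerobic (5% O2, 10% CO2, 85% N2), in brucella broth with 10% heat-inactivated horse serum. Enzyme (4 U) preincubated with test compound 3 h at room temperature. Ammonia production read by the indophenol method. IC50 values from triplicate measurements, reported as mean ± SD.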

Assay [3] has as its target T1, Urease subunit alpha/Urease subunit beta. The assay is described as follows: Inhibition of Helicobacter pylori ATCC 43504 urease in presence of 0.4 mM 2-mercaptoethanol after 3 hrs pre-incubation. The essentials: as §1
The target is the same in assay [4]. The assay is described as follows: Inhibition of Helicobacter pylori ATCC 43504 urease in presence of 0.4 mM dithiothreitol after 3 hrs pre-incubation. In short, it runs like this:
as §1

Urease subunit alpha/Urease subunit beta (Helicobacter pylori (strain ATCC 700392 / 26695) (Campylobacterpylori)), sequence (P14916 whole entry, looked up): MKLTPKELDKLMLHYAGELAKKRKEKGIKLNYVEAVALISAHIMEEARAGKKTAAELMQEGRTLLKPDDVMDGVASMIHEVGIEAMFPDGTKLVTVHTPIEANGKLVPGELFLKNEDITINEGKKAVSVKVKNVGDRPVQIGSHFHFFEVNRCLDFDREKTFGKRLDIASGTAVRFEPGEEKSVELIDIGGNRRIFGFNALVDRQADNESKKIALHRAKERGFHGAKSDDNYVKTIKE
Urease subunit alpha/Urease subunit beta (Helicobacter pylori (strain ATCC 700392 / 26695) (Campylobacterpylori)), sequence (P69996 whole entry, looked up): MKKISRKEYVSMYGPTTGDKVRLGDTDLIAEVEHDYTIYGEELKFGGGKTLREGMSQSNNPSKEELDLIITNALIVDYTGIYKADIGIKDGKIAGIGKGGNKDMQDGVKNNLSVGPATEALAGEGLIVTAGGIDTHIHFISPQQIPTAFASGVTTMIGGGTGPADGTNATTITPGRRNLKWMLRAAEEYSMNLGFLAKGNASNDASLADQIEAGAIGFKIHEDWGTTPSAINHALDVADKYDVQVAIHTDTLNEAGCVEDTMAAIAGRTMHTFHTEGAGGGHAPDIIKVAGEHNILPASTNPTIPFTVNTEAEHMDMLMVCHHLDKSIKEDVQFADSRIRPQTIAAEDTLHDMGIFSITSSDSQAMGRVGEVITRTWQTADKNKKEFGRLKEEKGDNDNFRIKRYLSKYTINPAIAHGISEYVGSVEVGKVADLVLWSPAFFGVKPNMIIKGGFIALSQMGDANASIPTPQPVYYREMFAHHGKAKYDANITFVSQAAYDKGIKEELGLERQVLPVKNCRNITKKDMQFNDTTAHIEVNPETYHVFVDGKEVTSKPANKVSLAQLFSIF
T1 sequence (P69996 whole entry): as the sequence (P69996 whole entry, looked up) above
T1 sequence (P14916 whole entry, further chain): as the sequence (P14916 whole entry, looked up) above

Consider `O=C(Cc1ccc(O)cc1)c1ccc(O)c(O)c1O`, for which the inhibition (as a rule, the drop in the measured response relative to a control, in per cent) in assay [1] worked out at 51%.
Still for that read-out and setting: under `O=C(Cc1ccc(O)cc1)c1ccc(O)c(O)c1` stands 39%; under `COc1ccc(CC(O)c2ccc(OC)c(OC)c2O)cc1` (configuration not stated), 42%.
Same read-out and setting: under `CC(=O)c1ccc(O)c(O)c1` stands 41%.
`O=C(Cc1ccc(O)cc1)c1ccc(O)cc1O`: the inhibition in assay [1] amounted to 16%.
With `O=c1c(-c2ccc(O)cc2)coc2c(O)c(O)ccc12`, the inhibition in assay [1] was determined as 81.7%. Further, the figures for the IC50 in assay [2], in assay [3] and in assay [4] were 140 µM, greater than 1480 µM and greater than 1480 µM, respectively.
In assay [1], `COc1ccc(CC(=O)c2ccc(O)cc2O)cc1` returned an inhibition of 14%.
Compound `Oc1ccc(CCc2ccc(O)c(O)c2O)cc1` registered an inhibition in assay [1] of 94.5%. Further, the IC50 (commonly the concentration that inhibits the measured activity by half) was found to be 30 µM in assay [2], 71 µM in assay [3] and 53 µM in assay [4].
Turning to `CC(=O)c1ccc(O)cc1O`, the inhibition in assay [1] turned out to be 14%.
Still for that read-out and setting: to `COc1ccc(CC(=O)c2ccc(O)c(O)c2O)cc1` belongs 44%.
As to `COc1c(O)cc(O)c(C(=O)Cc2ccc(O)cc2)c1O`, the inhibition in assay [1] is 17%.
Take `CC(=O)c1ccc(O)c(O)c1O`: the inhibition in assay [1] was 38%.
With `CC(=O)NO` [ACETOHYDROXAMIC ACID], the figures for the IC50 in assay [2], in assay [3] and in assay [4] were 17 µM, 19 µM and 18 µM, respectively.
As for `COc1c(O)cc(O)c2c(=O)c(-c3ccc(O)cc3)coc12`, the inhibition in assay [1] is 23% and 36%.

Values taken from ChEMBL document CHEMBL1147950, “Polyphenols based on isoflavones as inhibitors of Helicobacter pylori urease” (Bioorg Med Chem, 2007).
